Test results from ChEMBL document CHEMBL1137811, “Four new bromotryptamine derivatives from the marine bryozoan Flustra foliacea” (J Nat Prod, 2002).
Activity calls are given as the source filed them.

Tests used:
Type in all cases: cell-based
Details in all cases: Oocyte
[1] = biological target: Potassium voltage-gated channel subfamily A member 4 (Rattus norvegicus) (UniProt P15385); experiment: Blockade of voltage-activated rat Kv1.4 potassium channel expressed in Xenopus laevis oocytes assessed as effect on evoked current upto 10 uM by two-electrode voltage clamp method
Potassium voltage-gated channel subfamily A member 4 (Rattus norvegicus), sequence (P15385 whole entry): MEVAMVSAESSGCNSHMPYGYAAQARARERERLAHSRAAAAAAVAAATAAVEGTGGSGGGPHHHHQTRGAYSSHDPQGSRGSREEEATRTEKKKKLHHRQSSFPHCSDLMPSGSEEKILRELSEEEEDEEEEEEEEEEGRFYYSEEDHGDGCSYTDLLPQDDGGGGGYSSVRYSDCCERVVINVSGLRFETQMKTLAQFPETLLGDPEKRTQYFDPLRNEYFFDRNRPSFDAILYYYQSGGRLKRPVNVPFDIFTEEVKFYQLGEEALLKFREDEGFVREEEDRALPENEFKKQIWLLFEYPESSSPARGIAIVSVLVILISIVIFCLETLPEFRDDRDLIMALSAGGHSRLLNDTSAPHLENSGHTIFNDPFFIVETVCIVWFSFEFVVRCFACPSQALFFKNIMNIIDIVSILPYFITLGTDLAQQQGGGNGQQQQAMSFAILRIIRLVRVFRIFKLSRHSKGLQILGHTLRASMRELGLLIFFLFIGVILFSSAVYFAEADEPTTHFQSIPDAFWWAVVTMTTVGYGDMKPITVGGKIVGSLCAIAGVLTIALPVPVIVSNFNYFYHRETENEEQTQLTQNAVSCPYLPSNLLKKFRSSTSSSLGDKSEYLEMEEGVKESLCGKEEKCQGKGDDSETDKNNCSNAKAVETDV
Procedure, shortened: (§1)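 Channels expressed in Xenopus laevis oocytes from injected cRNA (rat Kv1.1, rat Kv1.4 or rat brain type II Na channel), incubated 1-5 days. Vitelline membrane removed. Two-electrode voltage clamp, whole-cell currents; 2 M KCl electrodes, 0.6-1.0 MΩ. Filtered 1 kHz, sampled 4 kHz, P/n leak subtraction. Bath: frog Ringer's, pH 7.2. Compounds from DMSO stock, final up to 10 μM in bath; DMSO-only control.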

[2] = biological target: Potassium voltage-gated channel subfamily A member 1 (Rattus norvegicus) (UniProt P10499); experiment: Blockade of voltage-activated rat Kv1.1 potassium channel expressed in Xenopus laevis oocytes assessed as effect on evoked current upto 10 uM by two-electrode voltage clamp method; procedure, shortened: as §1
Potassium voltage-gated channel subfamily A member 1 (Rattus norvegicus), sequence (P10499 whole entry): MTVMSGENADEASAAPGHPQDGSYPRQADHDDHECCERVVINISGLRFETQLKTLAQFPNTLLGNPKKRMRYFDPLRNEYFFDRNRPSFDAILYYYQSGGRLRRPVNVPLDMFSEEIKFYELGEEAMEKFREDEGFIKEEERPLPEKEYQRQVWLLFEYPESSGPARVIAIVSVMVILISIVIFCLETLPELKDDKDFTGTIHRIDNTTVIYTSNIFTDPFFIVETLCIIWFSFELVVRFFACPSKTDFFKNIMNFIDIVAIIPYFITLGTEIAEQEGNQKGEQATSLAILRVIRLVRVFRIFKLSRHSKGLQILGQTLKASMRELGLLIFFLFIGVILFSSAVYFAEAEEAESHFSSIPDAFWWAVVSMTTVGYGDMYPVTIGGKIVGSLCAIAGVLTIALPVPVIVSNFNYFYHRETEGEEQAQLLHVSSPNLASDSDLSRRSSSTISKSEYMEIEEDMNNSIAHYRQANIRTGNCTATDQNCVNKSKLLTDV

[3] = biological target: Sodium channel protein type 2 subunit alpha (Rattus norvegicus) (UniProt P04775); experiment: Blockade of voltage-activated rat brain Nav1.2 sodium channel type 2 channel expressed in Xenopus laevis oocytes assessed as effect on evoked current by two-electrode voltage clamp method; procedure, shortened: as §1
Sodium channel protein type 2 subunit alpha (Rattus norvegicus), sequence (P04775 whole entry, looked up): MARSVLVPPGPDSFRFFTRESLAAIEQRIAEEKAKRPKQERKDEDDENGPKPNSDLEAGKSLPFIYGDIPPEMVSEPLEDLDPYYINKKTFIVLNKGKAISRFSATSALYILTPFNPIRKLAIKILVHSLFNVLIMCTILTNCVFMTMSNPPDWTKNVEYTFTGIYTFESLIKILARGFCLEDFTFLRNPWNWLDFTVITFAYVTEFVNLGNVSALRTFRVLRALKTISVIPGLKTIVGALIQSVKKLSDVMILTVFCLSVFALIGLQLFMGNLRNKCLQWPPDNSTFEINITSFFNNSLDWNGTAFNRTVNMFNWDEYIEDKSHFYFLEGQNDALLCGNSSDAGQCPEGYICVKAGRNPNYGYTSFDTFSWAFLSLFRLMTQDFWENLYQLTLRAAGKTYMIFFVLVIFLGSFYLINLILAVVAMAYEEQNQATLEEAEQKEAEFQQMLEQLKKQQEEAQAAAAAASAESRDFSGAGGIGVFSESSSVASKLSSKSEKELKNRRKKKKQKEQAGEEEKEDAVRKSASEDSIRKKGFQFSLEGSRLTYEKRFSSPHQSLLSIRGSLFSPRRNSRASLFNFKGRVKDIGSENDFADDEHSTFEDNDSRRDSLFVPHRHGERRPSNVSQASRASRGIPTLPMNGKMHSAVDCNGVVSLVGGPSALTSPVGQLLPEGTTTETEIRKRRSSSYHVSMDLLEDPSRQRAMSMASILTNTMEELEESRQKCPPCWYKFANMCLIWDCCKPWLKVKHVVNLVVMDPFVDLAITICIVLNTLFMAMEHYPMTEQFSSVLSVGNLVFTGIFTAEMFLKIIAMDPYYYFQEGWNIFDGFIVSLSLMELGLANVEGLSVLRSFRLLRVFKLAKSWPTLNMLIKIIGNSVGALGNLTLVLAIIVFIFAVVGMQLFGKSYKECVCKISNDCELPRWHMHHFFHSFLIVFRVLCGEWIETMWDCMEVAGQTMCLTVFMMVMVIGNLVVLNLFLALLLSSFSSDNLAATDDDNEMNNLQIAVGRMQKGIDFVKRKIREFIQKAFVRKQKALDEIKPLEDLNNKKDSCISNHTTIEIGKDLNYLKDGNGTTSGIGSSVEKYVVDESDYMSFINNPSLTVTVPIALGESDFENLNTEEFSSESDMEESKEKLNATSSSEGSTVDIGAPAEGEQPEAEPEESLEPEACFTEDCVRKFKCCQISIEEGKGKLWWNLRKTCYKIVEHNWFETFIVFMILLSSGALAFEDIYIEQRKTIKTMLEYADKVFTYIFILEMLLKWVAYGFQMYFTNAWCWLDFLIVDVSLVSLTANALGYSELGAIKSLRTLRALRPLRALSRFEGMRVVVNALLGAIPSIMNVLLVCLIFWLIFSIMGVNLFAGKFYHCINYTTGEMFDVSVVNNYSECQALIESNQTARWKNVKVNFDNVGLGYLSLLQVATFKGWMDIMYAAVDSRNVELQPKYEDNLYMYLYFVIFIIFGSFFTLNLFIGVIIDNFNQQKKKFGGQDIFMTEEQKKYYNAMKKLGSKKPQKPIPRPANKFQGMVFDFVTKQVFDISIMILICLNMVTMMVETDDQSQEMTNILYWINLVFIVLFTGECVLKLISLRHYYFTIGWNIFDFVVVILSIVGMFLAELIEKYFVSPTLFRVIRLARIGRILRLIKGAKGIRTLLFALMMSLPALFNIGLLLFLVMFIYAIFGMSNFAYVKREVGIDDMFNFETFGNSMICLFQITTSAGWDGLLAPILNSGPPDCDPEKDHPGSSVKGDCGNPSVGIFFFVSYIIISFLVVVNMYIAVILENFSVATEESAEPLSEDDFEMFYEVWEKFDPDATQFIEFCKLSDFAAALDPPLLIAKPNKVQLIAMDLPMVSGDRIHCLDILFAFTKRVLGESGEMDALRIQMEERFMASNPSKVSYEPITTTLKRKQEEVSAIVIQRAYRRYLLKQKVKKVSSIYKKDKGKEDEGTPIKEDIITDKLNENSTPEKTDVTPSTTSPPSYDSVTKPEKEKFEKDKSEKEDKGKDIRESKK

Measured: Activity

C=CC(C)(C)c1[nH]c2cc(Br)ccc2c1CCNC
inactive: all assays above

C=CC(C)(C)[C@@]12CCN(C)C1=Nc1cc(Br)ccc12
inactive: all assays above

C=CC(C)(C)[C@@]12CCN(C)[C@@H]1Nc1cc(Br)ccc12
inactive: all assays above

C=CC(C)(C)[C@@]12CCN(C)[C@@H]1N(CC=C(C)C)c1cc(Br)ccc12
inactive: all assays above
